Among the data in ChEMBL document CHEMBL2380260, “Structure-activity relationship of N,N'-disubstituted pyrimidinetriones as Ca(V)1.3 calcium channel-selective antagonists for Parkinson's disease” (J Med Chem, 2013) are Ratio IC50 and IC50 values, retold here.

A short description of assay [1]: Selectivity ratio of IC50 for rabbit CaV1.2alpha1C to IC50 for rat CaV1.3alpha1D. The essentials: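 Selectivity is defined as […] the ratio of the CaV1.2 IC50 to the CaV1.3 IC50. Both IC50s come from the Fluo-8 FLIPR calcium influx assay in stably transfected HEK293 cells, each run in triplicate and fitted to a one-site sigmoidal model.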
The target of assay [2] is Voltage-dependent L-type calcium channel subunit alpha-1C (Oryctolagus cuniculus, UniProt P15381). Put plainly: Antagonist activity at rabbit CaV1.2alpha1C transfected in HEK293 cells by FLIPR assay. Format: cell-based. In short, it runs like this: (§1)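 HEK293 cells stably expressing the L-type channel (rat CaV1.3 α1D with all alternative splice sites, or rabbit CaV1.2 α1C), each co-expressed with rat β3 and α2δ-1 subunits. Cells plated at 4 × 10⁴ cells/well and cultured in DMEM with 10% FBS for 4 days. Calcium influx read by Fluo-8 no-wash dye fluorescence on FLIPR Tetra. IC50 from triplicate percent-inhibition data fitted to a one-site sigmoidal model.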

For assay [3], the target named is Voltage-dependent L-type calcium channel subunit alpha-1D (Rattus norvegicus, UniProt P27732). Put plainly: Antagonist activity at rat CaV1.3alpha1D transfected in HEK293 cells by FLIPR assay. The class given is cell-based. The essentials:
as §1

Some results are limits rather than exact numbers.

Sequence of Voltage-dependent L-type calcium channel subunit alpha-1C (P15381 whole entry, canonical isoform): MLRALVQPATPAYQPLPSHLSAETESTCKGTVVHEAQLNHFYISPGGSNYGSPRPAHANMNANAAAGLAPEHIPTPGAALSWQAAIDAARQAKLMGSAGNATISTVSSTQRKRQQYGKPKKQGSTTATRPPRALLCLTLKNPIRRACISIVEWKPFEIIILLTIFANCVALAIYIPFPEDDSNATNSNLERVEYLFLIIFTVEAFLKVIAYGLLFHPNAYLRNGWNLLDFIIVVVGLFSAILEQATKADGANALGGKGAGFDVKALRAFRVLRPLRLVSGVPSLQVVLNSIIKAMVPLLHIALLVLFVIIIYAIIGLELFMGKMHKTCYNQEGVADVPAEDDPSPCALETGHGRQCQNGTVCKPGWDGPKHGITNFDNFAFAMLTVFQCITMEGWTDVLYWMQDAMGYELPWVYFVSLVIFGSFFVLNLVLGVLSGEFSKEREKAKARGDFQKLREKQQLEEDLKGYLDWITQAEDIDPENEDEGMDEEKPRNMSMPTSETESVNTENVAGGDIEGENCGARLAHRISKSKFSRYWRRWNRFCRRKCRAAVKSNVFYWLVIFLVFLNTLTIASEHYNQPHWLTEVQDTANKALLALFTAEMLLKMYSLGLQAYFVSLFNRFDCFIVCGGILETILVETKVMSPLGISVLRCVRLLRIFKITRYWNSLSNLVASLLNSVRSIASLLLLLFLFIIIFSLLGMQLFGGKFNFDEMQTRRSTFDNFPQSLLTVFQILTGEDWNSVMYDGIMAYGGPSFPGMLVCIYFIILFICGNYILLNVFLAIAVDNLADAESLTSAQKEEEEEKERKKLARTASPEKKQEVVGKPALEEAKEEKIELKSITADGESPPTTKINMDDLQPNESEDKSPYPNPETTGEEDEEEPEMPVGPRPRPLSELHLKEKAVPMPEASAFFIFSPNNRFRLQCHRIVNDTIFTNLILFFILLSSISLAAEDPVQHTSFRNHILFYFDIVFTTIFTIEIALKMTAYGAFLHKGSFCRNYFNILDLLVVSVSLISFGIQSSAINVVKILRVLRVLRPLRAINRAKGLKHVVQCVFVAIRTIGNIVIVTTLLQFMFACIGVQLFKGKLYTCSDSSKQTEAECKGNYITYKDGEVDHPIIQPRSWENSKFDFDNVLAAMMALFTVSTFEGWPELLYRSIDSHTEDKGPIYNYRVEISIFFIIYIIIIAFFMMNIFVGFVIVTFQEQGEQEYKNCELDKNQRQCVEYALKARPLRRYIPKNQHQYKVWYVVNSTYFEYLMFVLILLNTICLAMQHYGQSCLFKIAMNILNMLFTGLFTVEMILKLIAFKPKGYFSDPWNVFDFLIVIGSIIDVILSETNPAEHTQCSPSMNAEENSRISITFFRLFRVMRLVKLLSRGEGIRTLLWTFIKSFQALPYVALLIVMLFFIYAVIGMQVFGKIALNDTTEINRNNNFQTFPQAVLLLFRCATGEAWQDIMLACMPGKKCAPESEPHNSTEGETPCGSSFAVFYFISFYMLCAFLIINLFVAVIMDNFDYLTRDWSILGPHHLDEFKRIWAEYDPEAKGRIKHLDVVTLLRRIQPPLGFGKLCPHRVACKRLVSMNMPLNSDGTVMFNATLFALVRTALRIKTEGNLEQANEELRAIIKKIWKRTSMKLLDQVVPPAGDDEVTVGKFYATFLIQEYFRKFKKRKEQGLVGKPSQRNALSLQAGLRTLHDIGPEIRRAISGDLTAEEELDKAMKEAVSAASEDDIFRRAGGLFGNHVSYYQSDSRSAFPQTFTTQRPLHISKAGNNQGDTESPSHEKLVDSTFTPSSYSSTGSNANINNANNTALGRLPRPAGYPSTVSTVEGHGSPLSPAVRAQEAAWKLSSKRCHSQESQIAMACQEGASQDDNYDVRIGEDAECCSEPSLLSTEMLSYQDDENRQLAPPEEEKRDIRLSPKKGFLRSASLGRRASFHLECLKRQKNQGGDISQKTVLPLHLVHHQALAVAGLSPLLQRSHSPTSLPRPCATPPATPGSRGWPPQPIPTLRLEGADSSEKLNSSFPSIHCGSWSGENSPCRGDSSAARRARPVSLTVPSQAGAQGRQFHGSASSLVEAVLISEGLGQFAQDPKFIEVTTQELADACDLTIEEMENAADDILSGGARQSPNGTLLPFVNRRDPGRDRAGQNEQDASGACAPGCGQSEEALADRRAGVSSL
Sequence of Voltage-dependent L-type calcium channel subunit alpha-1D (P27732 whole entry): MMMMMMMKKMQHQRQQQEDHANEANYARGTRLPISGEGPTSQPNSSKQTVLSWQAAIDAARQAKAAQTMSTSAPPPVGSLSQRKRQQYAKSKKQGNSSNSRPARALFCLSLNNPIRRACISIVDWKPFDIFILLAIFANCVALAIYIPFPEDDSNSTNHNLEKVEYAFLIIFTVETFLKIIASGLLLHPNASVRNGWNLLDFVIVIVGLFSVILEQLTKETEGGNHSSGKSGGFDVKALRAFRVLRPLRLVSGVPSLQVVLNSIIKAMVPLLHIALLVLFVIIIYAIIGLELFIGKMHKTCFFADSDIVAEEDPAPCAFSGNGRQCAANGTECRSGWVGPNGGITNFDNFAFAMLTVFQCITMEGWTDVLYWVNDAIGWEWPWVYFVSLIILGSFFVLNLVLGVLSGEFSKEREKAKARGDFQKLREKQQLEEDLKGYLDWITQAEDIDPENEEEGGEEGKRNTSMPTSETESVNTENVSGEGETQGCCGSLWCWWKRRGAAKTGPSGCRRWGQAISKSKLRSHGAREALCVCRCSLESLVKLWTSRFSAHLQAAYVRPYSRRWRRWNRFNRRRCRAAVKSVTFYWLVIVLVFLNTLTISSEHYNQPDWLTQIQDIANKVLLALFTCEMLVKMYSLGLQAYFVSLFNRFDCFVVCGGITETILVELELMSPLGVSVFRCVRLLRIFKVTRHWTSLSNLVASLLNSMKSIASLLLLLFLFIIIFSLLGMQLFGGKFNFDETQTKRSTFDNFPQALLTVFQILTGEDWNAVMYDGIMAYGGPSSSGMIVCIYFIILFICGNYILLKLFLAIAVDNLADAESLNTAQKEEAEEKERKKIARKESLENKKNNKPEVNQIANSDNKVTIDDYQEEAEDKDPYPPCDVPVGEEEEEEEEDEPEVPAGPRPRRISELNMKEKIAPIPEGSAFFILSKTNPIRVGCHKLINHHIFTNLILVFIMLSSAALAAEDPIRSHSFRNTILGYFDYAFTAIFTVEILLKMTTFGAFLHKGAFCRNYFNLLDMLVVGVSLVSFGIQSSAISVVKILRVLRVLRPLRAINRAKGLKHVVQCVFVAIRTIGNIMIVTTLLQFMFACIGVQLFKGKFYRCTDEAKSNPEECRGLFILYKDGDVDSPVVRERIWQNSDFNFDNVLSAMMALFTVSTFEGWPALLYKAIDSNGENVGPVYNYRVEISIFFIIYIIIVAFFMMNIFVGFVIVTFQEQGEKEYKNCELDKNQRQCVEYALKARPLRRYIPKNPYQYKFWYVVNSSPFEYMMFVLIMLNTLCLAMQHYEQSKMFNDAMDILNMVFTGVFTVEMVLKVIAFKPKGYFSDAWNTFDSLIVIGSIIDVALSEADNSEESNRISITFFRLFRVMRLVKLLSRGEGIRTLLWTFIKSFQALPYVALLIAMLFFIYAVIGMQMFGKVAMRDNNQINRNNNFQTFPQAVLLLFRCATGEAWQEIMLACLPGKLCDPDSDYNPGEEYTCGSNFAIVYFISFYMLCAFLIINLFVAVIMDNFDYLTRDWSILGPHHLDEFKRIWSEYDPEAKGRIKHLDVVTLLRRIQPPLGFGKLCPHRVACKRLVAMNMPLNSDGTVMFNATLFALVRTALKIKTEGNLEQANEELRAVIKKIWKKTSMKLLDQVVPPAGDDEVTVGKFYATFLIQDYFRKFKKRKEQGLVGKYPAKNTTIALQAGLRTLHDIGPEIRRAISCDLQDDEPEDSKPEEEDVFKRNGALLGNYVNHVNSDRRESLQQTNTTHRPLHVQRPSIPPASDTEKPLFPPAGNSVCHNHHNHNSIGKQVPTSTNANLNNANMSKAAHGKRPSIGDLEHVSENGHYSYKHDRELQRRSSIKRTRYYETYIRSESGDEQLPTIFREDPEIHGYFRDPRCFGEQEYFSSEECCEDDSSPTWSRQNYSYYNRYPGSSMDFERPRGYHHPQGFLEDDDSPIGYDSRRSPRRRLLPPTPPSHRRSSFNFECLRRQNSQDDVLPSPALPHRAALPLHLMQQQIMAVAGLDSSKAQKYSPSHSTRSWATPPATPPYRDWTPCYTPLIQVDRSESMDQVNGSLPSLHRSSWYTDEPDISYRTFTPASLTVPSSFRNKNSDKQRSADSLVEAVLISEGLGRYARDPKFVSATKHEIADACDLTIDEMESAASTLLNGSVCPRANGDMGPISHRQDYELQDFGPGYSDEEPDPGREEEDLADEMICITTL

One may read the IC50 as the concentration needed to halve the response being measured. On to `O=C1CC(=O)N(C2CCCC2)C(=O)N1CCc1cc(C(F)(F)F)cc(C(F)(F)F)c1`, for which the Ratio IC50 in assay [1] was determined as 1.8. Further, the values for the IC50 in assay [2] and in assay [3] were 2.6 µM and 1.4 µM, respectively.

Consider `C[C@H]1CCC[C@H]1N1C(=O)CC(=O)N(CCc2cccc(Cl)c2)C1=O`, for which, in assay [1], the Ratio IC50 came out at 1.3. The values for the IC50 in assay [2] and in assay [3] were 9.3 µM and 7.3 µM, respectively.

As to `COC(=O)C1=C(C)NC(=S)N(C(=O)OC(C)C)C1c1cccc([N+](=O)[O-])c1` (configuration not stated), in assay [1], the Ratio IC50 was less than 2.

As for `COc1ccc(CCN(C)CCCC(C#N)(c2ccc(OC)c(OC)c2)C(C)C)cc1OC` (configuration not stated), the Ratio IC50 in assay [1] was less than 2.

Regarding `COC(=O)C1=C(C)NC(C)=C(C(=O)OC(C)C)C1c1cccc2nonc12` (configuration not stated), in assay [1], the Ratio IC50 was less than 2.

Take `CC1(C)CCC[C@H]1N1C(=O)CC(=O)N(CCc2cccc(Cl)c2)C1=O`: the Ratio IC50 in assay [1] was determined as 1.9. Also, the IC50 in assay [2] stood at 4.7 µM; in assay [3], 2.5 µM.

On to `C[C@H](C1CCCCC1)N1C(=O)CC(=O)N(CCc2ccc(Cl)cc2)C1=O`, for which the Ratio IC50 in assay [1] is greater than 12. Also, the figures for the IC50 in assay [2] and in assay [3] were greater than 100 µM and 8.1 µM, respectively.

On to `C[C@@H](C1CCCCC1)N1C(=O)CC(=O)N(CCc2ccc(Cl)cc2)C1=O`, for which, in assay [1], the Ratio IC50 is greater than 12. Besides, the IC50 in assay [2] was greater than 100 µM; in assay [3] it was 8.3 µM.

With `O=C1CC(=O)N([C@@H]2C[C@@H]3CC[C@H]2C3)C(=O)N1CCc1ccc(Cl)cc1`, the Ratio IC50 in assay [1] stood at 11. For the same molecule, the IC50 in assay [2] came out at 54 µM; in assay [3], 1.9 µM.

For `CC(C)(CN1C(=O)CC(=O)N(C2CCCC2)C1=O)c1cccc(Cl)c1`, in assay [1], the Ratio IC50 came to 4.9. Further, the IC50 turned out to be 12.6 µM in assay [2] and 2.4 µM in assay [3].

With `O=C1CC(=O)N(C2CC3CCC2C3)C(=O)N1CCc1ccc(Cl)cc1` (mixture of isomers), the Ratio IC50 in assay [1] was determined as 8.9. Moreover, the values for the IC50 in assay [2] and in assay [3] were 50 µM and 5.6 µM, respectively.

For the molecule `O=C1CC(=O)N(C2CCCC2)C(=O)N1CCCc1ccccc1`, the Ratio IC50 in assay [1] worked out at 2.9. The IC50 in assay [2] turned out to be 21.9 µM; in assay [3], 7.6 µM.

As to `C[C@H]1CCC[C@@H]1N1C(=O)CC(=O)N(CCc2cccc(Cl)c2)C1=O` (racemic), the Ratio IC50 in assay [1] was 1.8. Also, the IC50 in assay [2] was 21 µM; in assay [3], 11 µM.

As to `O=C1CC(=O)N(C2CCCC2)C(=O)N1CCc1ccc(Cl)c(Cl)c1`, in assay [1], the Ratio IC50 was determined as 2.7. In addition, the IC50 was found to be 3.4 µM in assay [2] and 1.2 µM in assay [3].

Consider `CC1(C)CCC[C@@H]1N1C(=O)CC(=O)N(CCc2cccc(Cl)c2)C1=O`, for which the Ratio IC50 in assay [1] was found to be 1.6. The IC50 amounted to 3.5 µM in assay [2] and 2.1 µM in assay [3].

As for `CC(Cc1ccc(Cl)cc1)N1C(=O)CC(=O)N(C2CC3CCC2C3)C1=O` (racemic), the IC50 stood at 4.1 µM in assay [2] and 3.6 µM in assay [3].

Take `C[C@H](c1cccc2ccccc12)N1C(=O)CC(=O)N(C2CCCC2)C1=O`: the IC50 in assay [2] was determined as 6.15 µM; in assay [3], 4.6 µM.

`C[C@H]1CCC[C@@H]1N1C(=O)CC(=O)N(CCc2ccc(Cl)cc2)C1=O` (racemic): the IC50 in assay [2] worked out at 23 µM; in assay [3], 7 µM.

Consider `O=C1CC(=O)N([C@@H]2C[C@@H]3CC[C@H]2C3)C(=O)N1CCc1cccc(Cl)c1`, for which, in assay [1], the Ratio IC50 is greater than 50. Moreover, the values for the IC50 in assay [2] and in assay [3] were greater than 100 µM and 2 µM, respectively.

Turning to `O=C1CC(=O)N(C2CCCC2)C(=O)N1CCc1ccc(OCc2ccccc2)cc1`, the Ratio IC50 in assay [1] was found to be 0.5. Further, the IC50 in assay [2] worked out at 18.7 µM; in assay [3] it was 34.1 µM.

Consider `CC(CN1C(=O)CC(=O)N(C2CC3CCC2C3)C1=O)c1cccc(Cl)c1` (mixture of isomers), for which, in assay [1], the Ratio IC50 turned out to be 2.1. Further, the IC50 in assay [2] came to 5.1 µM; in assay [3] it was 2.4 µM.

As for `CC1(C)CCC[C@H]1N1C(=O)CC(=O)N(CCc2cccc(C(F)(F)F)c2)C1=O`, the IC50 in assay [2] was determined as 3.1 µM; in assay [3], 2.7 µM.

`CC1(C)CCC[C@H]1N1C(=O)CC(=O)N(CCc2ccc(Cl)cc2)C1=O`: the IC50 came out at 4.8 µM in assay [2] and 4.7 µM in assay [3].

In the case of `O=C1CC(=O)N(C[C@H]2CCCO2)C(=O)N1CCc1cccc(Cl)c1`, the IC50 in assay [2] is 41 µM; in assay [3], greater than 100 µM.

For the molecule `O=C1CC(=O)N([C@H]2C[C@H]3CC[C@@H]2C3)C(=O)N1CCc1cccc(C(F)(F)F)c1`, the IC50 in assay [2] was greater than 100 µM; in assay [3] it was 3 µM.

For the molecule `CC1(C)CCC(N2C(=O)CC(=O)N(CCc3ccc(Cl)cc3)C2=O)C1` (configuration not stated), the IC50 in assay [2] came out at 26 µM; in assay [3], 3.7 µM.

For `CC(CN1C(=O)CC(=O)N(C2CCCC2)C1=O)c1cccc(Cl)c1` (configuration not stated), the IC50 amounted to 20.7 µM in assay [2] and 4.2 µM in assay [3].

Consider `O=C1CC(=O)N(C2CCCC2)C(=O)N1Cc1cccc(Cl)c1`, for which the IC50 turned out to be 46.7 µM in assay [2] and 43 µM in assay [3].

For `O=C1CC(=O)N(C2CCCC2)C(=O)N1CCc1cccc(Cl)c1`, the IC50 is greater than 100 µM in assay [2] and 6.3 µM in assay [3].

Regarding `O=C1CC(=O)N(C2CCCc3ccccc32)C(=O)N1C1CCCC1` (configuration not stated), the IC50 in assay [2] turned out to be 20 µM; in assay [3] it was 19.7 µM.

Turning to `CC1CCC(N2C(=O)CC(=O)N(CCc3ccc(Cl)cc3)C2=O)C1` (configuration not stated), the IC50 in assay [2] came to 20.4 µM; in assay [3] it was 9.8 µM.

For `O=C1CC(=O)N(C2CCCC2)C(=O)N1CC(c1ccccc1)c1ccccc1`, the Ratio IC50 in assay [1] came to 1.6. Further, the IC50 in assay [2] was 8.1 µM; in assay [3], 5.2 µM.

Regarding `C[C@@H]1[C@@H](C)CC[C@@H]1N1C(=O)CC(=O)N(CCc2cccc(Cl)c2)C1=O`, the IC50 turned out to be 13.2 µM in assay [2] and 3.09 µM in assay [3].

Take `COc1ccc([C@@H]2Sc3ccccc3N(CCN(C)C)C(=O)[C@@H]2OC(C)=O)cc1`: the Ratio IC50 in assay [1] is less than 2.

On to `O=C1CC(=O)N([C@H]2C[C@H]3CC[C@@H]2C3)C(=O)N1CCc1cccc(Cl)c1`, for which the Ratio IC50 in assay [1] was greater than 29. The values for the IC50 in assay [2] and in assay [3] were greater than 100 µM and 3.5 µM, respectively.

Take `C[C@H]1CCC[C@H]1N1C(=O)CC(=O)N(CCc2ccc(Cl)cc2)C1=O`: the half-maximal inhibitory concentration (IC50) in assay [2] worked out at 10 µM; in assay [3] it was 2.8 µM.

`CC(=O)O[C@@H]1CCC[C@@H]1N1C(=O)CC(=O)N(CCc2cccc(Cl)c2)C1=O`: the Ratio IC50 in assay [1] stood at 0.6. For the same molecule, the figures for the IC50 in assay [2] and in assay [3] were 23.4 µM and 38.6 µM, respectively.

`CC(C)C(=O)OCC1(N2C(=O)CC(=O)N(CCc3cccc(Cl)c3)C2=O)CCCC1`: the values for the IC50 in assay [2] and in assay [3] were 10.6 µM and 11.9 µM, respectively.

Turning to `CCC1CCC(N2C(=O)CC(=O)N(CCc3ccc(Cl)cc3)C2=O)C1` (racemic), the values for the IC50 in assay [2] and in assay [3] were 29 µM and 6.7 µM, respectively.

With `CC1(C)[C@@H]2CC[C@@]1(C)[C@@H](N1C(=O)CC(=O)N(CCc3ccc(Cl)cc3)C1=O)C2`, the IC50 in assay [2] and in assay [3] was greater than 100 µM throughout.

For the molecule `O=C1CC(=O)N(C2CCCC2)C(=O)N1CCC(c1ccccc1)c1ccccc1`, the IC50 in assay [2] was found to be 4.7 µM; in assay [3], 4.1 µM.

`O=C(OCCc1cccc(F)c1)[C@H]1CC[C@@H](N2C(=O)CC(=O)N(CCc3cccc(Cl)c3)C2=O)C1`: the Ratio IC50 in assay [1] came out at 0.7. Further, the IC50 came out at 6.7 µM in assay [2] and 9.7 µM in assay [3].

Turning to `CC(C)(CN1C(=O)CC(=O)N(C2CCCC2)C1=O)c1cccc(C(F)(F)F)c1`, the IC50 amounted to 4.2 µM in assay [2] and 2.2 µM in assay [3].

Consider `C[C@@H]1CCC[C@@H]1N1C(=O)CC(=O)N(CCc2cccc(Cl)c2)C1=O`, for which, in assay [1], the Ratio IC50 was determined as 2.3. In addition, the IC50 in assay [2] is 13 µM; in assay [3], 5.5 µM.

For `CCC(CC)N1C(=O)CC(=O)N(CCc2cccc(Cl)c2)C1=O`, the IC50 in assay [2] turned out to be 25.5 µM; in assay [3], 11.7 µM.

Consider `COC(=O)[C@H](Cc1ccccc1)N1C(=O)CC(=O)N(C2CCCC2)C1=O`, for which the IC50 in assay [2] and in assay [3] was greater than 100 µM throughout.

For `CCOC(=O)[C@@H]1CCC[C@@H]1N1C(=O)CC(=O)N(CCc2cccc(Cl)c2)C1=O`, the IC50 amounted to 12.6 µM in assay [2] and 12 µM in assay [3].

With `O=C1CC(=O)N(C2CCCC2)C(=O)N1CC1(c2ccc(Cl)cc2)CC1`, the IC50 in assay [2] was greater than 100 µM; in assay [3], 7.3 µM.
